# According to ChEMBL document CHEMBL1157427, “In vitro and in vivo anti-tumoral activities of imidazo[1,2-a]quinoxaline, imidazo[1,5-a]quinoxaline, and pyrazolo[1,5-a]quinoxaline derivatives” (Bioorg Med Chem, 2008):
# The source made the active and inactive calls. The calls are words filed in the database; no cut-off is given here.
# Test system: LS174T
# Assay: Cytotoxicity against human LS174T cells after 96 hrs by MTT assay
# Type: functional, cell-based
# Details: not given
# How it was run: (§1)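 Cells were seeded at 5000/well in DMEM (M4Be) or RPMI-1640 (others) and attached overnight. They were then exposed for 96 h at 37 °C, 5% CO2 to 10^-4 to 10^-10 […] in 1% DMSO/medium. MTT was added for 4 h, formazan dissolved in isopropanol/1 M HCl, and OD read at 570 nm. Survival was taken as % of vehicle control and IC50 as 50% growth inhibition. ≥3 experiments in triplicate; mean ± SD.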
row,SMILES,IC50 [µM]
1,CNc1nc2ccccc2n2c(CCc3ccccc3)cnc12,4.12
2,CC(C)Cn1cnc2c(N)nc3ccccc3c21 [IMIQUIMOD],34.4
3,CCc1c2c(nc3ccc(OC(=O)N4CCC(N5CCCCC5)CC4)cc13)-c1cc3c(c(=O)n1C2)COC(=O)[C@]3(O)CC [IRINOTECAN],1.16

# Test system: M4Be
# Assay: Antitumor activity against human M4Be cells xenografted Swiss nude mouse assessed as reduction in tumor volume at 20 mg/kg, ip administered twice a week for 3 weeks measured from day 18 to day 55
# Type: functional, organism-based
# Set-up: dose 20 mg/kg
# Details: not given
# How it was run: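 Female Swiss nude mice (7 weeks old) were given 3×10^6 M4Be cells s.c. in the flank. At ~0.7 cm3 they were randomized, 6 per group, and received 20 mg/kg twice weekly (Mon/Thu) for 3 weeks in intralipid/DMSO (50:50), with the cycle repeated after 15 days. Controls received vehicle. Calipers twice weekly, V = 0.5ab². Repeated-measures ANOVA with contrast test, significance 0.02. Mean ± SEM.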
row,SMILES,Activity
1,CNc1nc2ccccc2n2c(CCc3ccccc3)cnc12,Active

# Test system: Raji
# Assay: Cytotoxicity against human Raji cells after 96 hrs by MTT assay
# Type: functional, cell-based
# Details: not given
# How it was run: as §1
row,SMILES,IC50 [µM]
1,CNc1nc2ccccc2n2c(CCc3ccccc3)cnc12,6.23
2,CN(Cc1cnc2nc(N)nc(N)c2n1)c1ccc(C(=O)N[C@@H](CCC(=O)O)C(=O)O)cc1 [METHOTREXATE],0.04

# Test system: A-375
# Assay: Cytotoxicity against human A375 cells after 96 hrs by MTT assay
# Type: functional, cell-based
# Details: A-375, 96 h
# How it was run: as §1
row,SMILES,IC50 [µM]
1,CNc1nc2ccccc2n2nc(CC(C)C)cc12,78.6
2,CN(C)c1nc2ccccc2n2cncc12,121
3,CN(C)c1nc2ccccc2n2c(CCc3ccccc3)cnc12,80.1
4,CC(C)Cc1cnc2c(N(C)C)nc3ccccc3n12,66.3
5,Cc1cccc(Cl)c1Nc1nc2ccccc2n2c(CC(C)C)cnc12,> 400
6,Nc1nc2ccccc2n2c(CCc3ccccc3)cnc12,2.35
7,COc1nc2ccccc2n2c(CCc3ccccc3)cnc12,47.8
8,CNc1nc2ccccc2n2c(C)ncc12,100
9,CNc1nc2ccccc2n2cncc12,85.3
10,CC(C)Cc1cc2c(N(C)C)nc3ccccc3n2n1,101
11,CNc1nc2ccccc2n2c(CC(C)C)cnc12,31.6
12,CNc1nc2ccccc2n2c(-c3ccccc3)ncc12,> 400
13,Clc1nc2ccccc2n2c(CCc3ccccc3)cnc12,24
14,Cc1cccc(Cl)c1Nc1nc2ccccc2n2c(CCc3ccccc3)cnc12,329

# Test system: not listed separately
# Assay: Cytotoxicity against human M4Be cells after 96 hrs by MTT assay
# Type: functional, cell-based
# Details: not given
# How it was run: as §1
row,SMILES,IC50 [µM]
1,CNc1nc2ccccc2n2c(CCc3ccccc3)cnc12,2.58
2,CC(C)Cn1cnc2c(N)nc3ccccc3c21 [IMIQUIMOD],33.5

# Test system: MCF7
# Assay: Cytotoxicity against human MCF7 cells after 96 hrs by MTT assay
# Type: functional, cell-based
# Details: MCF7, 96 h
# How it was run: as §1
row,SMILES,IC50 [µM]
1,CNc1nc2ccccc2n2c(CCc3ccccc3)cnc12,1.08

# Test system: not listed separately
# Assay: Toxicity in ip dosed Swiss mouse
# Type: organism-based
# Details: in vivo
# How it was run: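 Single intraperitoneal doses of 30 to 300 mg/kg given to healthy Swiss mice. Compound dissolved in intralipid/DMSO (50:50, v/v) because of poor water solubility. Read-out is the 50% lethal dose (LD50).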
row,SMILES,LD50 [mg/kg]
1,CNc1nc2ccccc2n2c(CCc3ccccc3)cnc12,> 300

# Test system: not listed separately
# Assay: Cytotoxicity against human RPMI7591 cells after 96 hrs by MTT assay
# Type: functional, cell-based
# Details: not given
row,SMILES,IC50 [µM]
1,CNc1nc2ccccc2n2c(CCc3ccccc3)cnc12,4.23
2,CC(C)Cn1cnc2c(N)nc3ccccc3c21 [IMIQUIMOD],53.7
